Screening data: PubChem BioAssay, several laboratories
SENP8 block-1: human SENP8 protease inhibitors, primary screen, biochemical, fluorescence, Nedd8 protein substrate, uHTS | Sentrin-specific protease 8 (Homo sapiens), Q96LD8 | recombinant SENP8 | inhibition, % at 20 µM | 360,000 tested, 0.64% active | AID 602440, 2012; in the data active means inhibition mostly above about 40%, no sharp cut-off; inactive means mostly below about 27%
SENP7 block: SENP7 protease inhibitors, primary screen, biochemical, luminescence, uHTS; Sentrin-specific protease 7 (Homo sapiens), Q9BQF6; recombinant SENP7, Z-RLRGG-aminoluciferin luminescence, 40 min; inhibition, % at 5 µM; 330,000 tested, 1.5% active;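 active means inhibition above about 50% at the single test dose, limit read from the data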;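 further: plate controls were DMSO with enzyme for no effect and no enzyme buffer wells for full effect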
SENP6 inh: SENP6 protease inhibitors, primary screen, biochemical, luminescence, uHTS; Sentrin-specific protease 6 (Homo sapiens), Q9GZR1; 330,000 tested, 1.8% active; inhibition, % at 10 µM; Recombinant SENP6 catalytic domain, aminoluciferin luminescence; AID 2599, 2010;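 active means inhibition above about 50% at the single tested dose, limit read from the data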;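 further: plate controls were DMSO wells with enzyme for no effect and DMSO wells lacking enzyme for full effect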
Target sequence (Q9GZR1 628-1112 limits assumed): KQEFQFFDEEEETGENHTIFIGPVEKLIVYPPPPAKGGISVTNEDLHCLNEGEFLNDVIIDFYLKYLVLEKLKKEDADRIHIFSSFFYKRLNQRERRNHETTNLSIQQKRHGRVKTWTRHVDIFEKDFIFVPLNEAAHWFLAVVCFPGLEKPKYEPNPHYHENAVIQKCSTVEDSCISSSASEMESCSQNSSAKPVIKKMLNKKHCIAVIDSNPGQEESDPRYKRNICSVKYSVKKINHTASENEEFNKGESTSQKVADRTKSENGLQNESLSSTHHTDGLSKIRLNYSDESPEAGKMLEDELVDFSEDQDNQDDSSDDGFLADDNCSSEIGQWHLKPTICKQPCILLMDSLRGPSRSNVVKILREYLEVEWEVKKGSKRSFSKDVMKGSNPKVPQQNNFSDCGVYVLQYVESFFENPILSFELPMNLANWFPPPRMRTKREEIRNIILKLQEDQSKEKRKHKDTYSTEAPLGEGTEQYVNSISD
HSP90 refold inh: HSP90 inhibitors, primary screen, cell lysate, luminescence; 290,000 tested, 0.91% active; Rabbit reticulocyte lysate, luciferase refolding luminescence, 3 h; inhibition, % at 5.6 µM;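 active means inhibition above the screen-wide mean plus 3 SD, computed separately per campaign, cut at about 16% in these data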;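 further: 0% = DMSO wells and 100% = 60 µM geldanamycin wells; inhibitors lower the luminescence because luciferase stays unfolded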
SENP8 block-2: SENP8 protease inhibitors, primary screen, biochemical, luminescence. Sentrin-specific protease 8 (Homo sapiens), Q96LD8. purified SENP8, Z-RLRGG-aminoluciferin cleavage. 330,000 tested, 1.2% active. inhibition, % at 10 µM; in the data active means inhibition above about 50%
SENP1 FRET inh: human SENP1 catalytic domain inhibitors, primary screen, biochemical, FRET, uHTS | recombinant SENP1 catalytic domain, CyPet-SUMO1-YPet FRET cleavage | inhibition, % at 10 µM | 360,000 tested, 0.21% active | AID 624204, 2012;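 active means inhibition at least 30% at 10 µM, raw YFP signal under a set limit, fluorescence ratio 0.5 to 1.5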;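 further: 0% = enzyme with DMSO and 100% = no enzyme wells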
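Assay system – human recombinant His6-tagged SENP1 catalytic domain enzyme · Input – SENP1 enzyme, 20 pM final · Buffer or medium – Tris pH 8 buffer plus EDTA, NaCl, BME, BSA, NP40, catalase · Schedule – 50 min reaction at room temperature · Technique – FRET read of cyan and yellow fluorescence · Control set – no-enzyme wells low, DMSO-plus-enzyme wells high control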
HSP90 confirm: HSP90 inhibitors, confirmation, cell lysate, luminescence; shares compounds with HSP90 refold inh; rabbit reticulocyte lysate, luciferase refolding luminescence, 3 h; inhibition, % at 5.9 µM; 2,300 tested, 64% active; in the data active means inhibition above about 18%;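 further: 0% = vehicle wells and 100% = reference inhibitor wells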
FLuc counter: firefly luciferase inhibitors, HSP90 counter-screen, confirmation, artefact control for HSP90 inhibitor project, biochemical, luminescence, triplicate; shares compounds with HSP90 refold inh; purified native firefly luciferase; inhibition, % at 5.9 µM; 2,300 tested, 48% active;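 active means inhibition above the mean inhibition of all tested sample wells plus 3 SD, cut at about 10% in these data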;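 further: 0% = DMSO with luciferase and 100% = wells lacking luciferase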
* hit, by the source's call; x = not tested or not shown. Compounds with a hit are over-represented: about 2.9% of the library has one in this group of screens.

SMILES	SENP8 block-1	SENP7 block	SENP6 inh	HSP90 refold inh	SENP8 block-2	SENP1 FRET inh	HSP90 confirm	FLuc counter
C=CCn1c(C)cc(C(=O)Cn2nc(C(=O)O)c3ccccc3c2=O)c1C	-4.9	-0.1	13.6	51.0*	9.8	1.4	70.9*	19.5*
Cc1ccc2oc(/N=C(\N)NC(=O)C(C)(C)C)nc2c1	-1.5	64.8*	36.9	81.1*	36.4	-1.7	84.5*	82.9*
COc1ccc(NC(=O)/C(C#N)=C\c2ccc(-c3cccc(C(=O)O)c3C)o2)cc1	13.6	-6.0	7.8	31.8*	13.8	-12.3	28.1*	5.8
Cc1cc(O)ccc1Nc1nc(-c2sc(N)nc2C)cs1	3.2	7.9	-0.6	33.7*	7.6	0.3	-3.5	-9.0
CC(C)=NOCC(=O)Nn1c(COc2c(C)cccc2C)nc2ccccc2c1=O	12.5	-14.1	-8.5	1.2	0.4	-0.5	x	x
CCOc1ccc(N)c(SSc2cc(OCC)ccc2N)c1	-31.3	2.5	5.9	30.0*	0.3	-1.1	40.8*	9.6*
CCOc1ccc(OCc2ccc(C(=O)N/N=C(\C)c3ccccn3)cc2)cc1	3.9	x	x	6.1	x	0.5	x	x
CC1=NN(c2ccccc2)C(=O)/C1=C\N(O)c1ccccc1	75.8*	35.8	25.1	41.0*	6.7	3.3	79.7*	-17.4
Cc1ccc2nc(-c3cc(-c4ccccc4)no3)cn2c1	-233.1	89.7*	44.4	25.4*	32.4	-1.1	68.6*	57.8*
Nc1cccc2c1C(=O)N(C(=O)c1ccco1)C2=O	-276.5	-5.6	-10.0	4.5	0.6	-35.4	x	x
O=C1OCCOC2CCCc3oc(C4=CCCCC4)c1c32 (stereo not given)	-72.0	x	x	x	x	-0.2	x	x
Cc1cc2ccccc2n1CCNC(=O)c1cccs1	-44.4	2.1	3.7	23.0*	-0.3	-50.7	39.4*	-3.3
COc1ccc(-c2csc(NC(=S)NC(=O)/C=C/c3ccc(C(C)C)cc3)n2)cc1OC	13.4	-1.5	2.4	18.9*	2.9	1.0	13.1	0.4
CC1(C(=O)NS(=O)(=O)c2ccc3c(c2)CCO3)CCN1C(=O)C1(c2ccc(Cl)cc2)CCC1 (stereo not given)	13.6	x	x	x	x	1.8	x	x
Cc1onc(-c2ccccc2Cl)c1-c1nc(-c2ccncc2)no1	12.3	0.9	-12.0	-5.1	-1.1	0.3	x	x
CC(C)(C)c1ccc(C(=O)Nc2cccc3c(=O)[nH][nH]c(=O)c23)cc1	-285.1	x	x	46.6*	x	-32.3	62.5*	20.8*
Cc1ccc(NC(=S)N/N=C/c2c(Cl)cccc2Cl)c(C)c1	29.1	10.0	3.4	1.8	0.0	1.2	x	x
COc1ccc(OCc2cc(C(=O)O)c(C)o2)cc1	x	92.1*	91.5*	55.2*	89.2*	x	62.8*	28.3*
Cc1cc(NC(=O)Cn2nc(C)c([N+](=O)[O-])c2C)no1	-0.2	5.2	-11.6	0.6	-3.4	0.5	x	x
CCC(C(=O)NCCCN1CCOCC1)n1c2ccccc2c2nc(=O)cc(C)n21 (stereo not given)	-21.1	-7.8	3.0	-1.9	4.3	0.3	x	x
COC(=O)c1ccc(NC(=O)c2cccc(C)c2)cc1	15.3	12.5	29.9	-1.6	-6.5	2.0	x	x
COc1ccc(C(=O)Nn2c(SCC(=O)c3ccccc3)nc3ccccc3c2=O)cc1	17.4	5.8	10.2	48.1*	5.9	0.9	53.4*	48.4*
Cc1cnc(C(=O)Nc2cccc3ncccc23)cn1	21.4	8.3	-8.7	0.1	-2.2	-2.6	x	x
CS(=O)(=O)N1N=C(c2cccs2)CC1c1ccccc1 (stereo not given)	-1.4	1.9	18.8	1.9	-1.1	-1.5	x	x
